Activity calls are given as the source filed them. The calls are words filed in the database; no cut-off is given here.

Test [1] concerns Trypanosoma cruzi. The test is described as follows: Antitrypanosomatid activity against Trypanosoma cruzi Tulahuen 2 epimastigote form at 25 uM. The class given is functional. As to conditions: read-out: GI. In short, it runs like this: (§1)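 Tulahuen 2 epimastigotes in BHI-tryptose plus 5% FCS at 28°C, inoculated at 1×10^6 cells/mL with compound (25 or 100 µM) from DMSO stock, final DMSO ≤0.4%. Growth over 5 days followed by A600; %GI computed from day-0 and day-5 absorbances of treated vs compound-free control cultures; mean of three experiments.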

Test [2] has as its system Trypanosoma cruzi. The test is described as follows: Antitrypanosomatid activity against Trypanosoma cruzi Y epimastigote form. It is filed as functional, organism-based. In short, it runs like this: (§2)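 Epimastigotes grown at 28°C in BHI-tryptose with 5% fetal calf serum; 5-day stationary-phase cells inoculated at 1×10^6 cells/mL with compound added from DMSO stock (final DMSO ≤0.4%; control contains 0.4% DMSO). Growth followed by A600; at day 5 absorbance related to control across increasing concentrations; IC50 taken as concentration reducing absorbance ratio to 50%.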

Test [3] has as its system J774. The test is described as follows: Cytotoxicity against mouse J774 macrophage at 400 uM. The class given is functional. The method, boiled down: (§3)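 J774 macrophages in RPMI 1640 with 20% heat-inactivated FCS, attached 24 h at 37°C in 5% CO2, then exposed to compound for 48 h. Washed, MTT 0.4 mg/mL 60 min at 37°C, formazan dissolved in DMSO, OD595 read. Each concentration in triplicate with six growth controls; %cytotoxicity corrected for compound-in-medium and medium-only blanks.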

The subject of test [4] is Trypanosoma cruzi. The test is described as follows: Antitrypanosomatid activity against Trypanosoma cruzi CL Brener epimastigote form. The class given is functional, organism-based. In short, it runs like this:
as §2

The test system of test [5] is Trypanosoma cruzi. The test is described as follows: Antitrypanosomatid activity against Trypanosoma cruzi Tulahuen 2 epimastigote form. The class given is functional, organism-based. In short, it runs like this:
as §2

The test system of test [6] is J774. The test can be described thus: Cytotoxicity against mouse J774 macrophage at 40 uM. The class given is functional. In short, it runs like this:
as §3

Test [7] deals with Trypanosoma cruzi. The test can be described thus: Antitrypanosomatid activity against Trypanosoma cruzi Tulahuen 2 epimastigote form at 100 uM. To be noted: read-out: GI. It is filed as functional. In short, it runs like this:
as §1

For test [8], the system named is Leishmania infantum. The test can be described thus: Leishmanicidal activity against Leishmania infantum promastigote form at 100 ug/mL. The class given is functional. The method, boiled down: (§4)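 Promastigotes grown at 28°C in Schneider's medium with 20% FCS, seeded at 10^7 parasites/mL; compound dissolved in minimal DMSO or Tween 80 and diluted in Schneider's medium to a final 100 µg/mL. After 72 h at 28°C, parasites examined by inverted microscopy and compared with compound-free control.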

The test system of test [9] is Trypanosoma cruzi. The test is described as follows: Trypanocidal activity against Trypanosoma cruzi CL Brener trypomastigote form in mouse blood at 250 ug/mL. It is filed as functional. In short, it runs like this:
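Trypomastigotes taken from infected mouse blood; compound in DMSO diluted with PBS to 250 µg/mL, mixed with blood containing 10^6 parasites at 90/10 ratio, incubated 24 h at 4°C. Parasites counted by the Brener method under microscope; gentian violet positive and PBS negative controls.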

Test [10] deals with Leishmania braziliensis. The test can be described thus: Leishmanicidal activity against Leishmania braziliensis promastigote form at 100 ug/mL. The class given is functional. In short, it runs like this:
as §4

Test [11] relates to Leishmania amazonensis. The test is described as follows: Leishmanicidal activity against Leishmania amazonensis promastigote form at 100 ug/mL. The class given is functional. The method, boiled down: as §4
The subject of test [12] is J774. The test is described as follows: Cytotoxicity against mouse J774 macrophage at 4 uM. It is filed as functional, cell-based. The method, boiled down: as §3
The test system of test [13] is Trypanosoma cruzi. The test can be described thus: Activity against Trypanosoma cruzi in BALB/c mouse at 30 mg/kg/day after 60 days. The class given is functional, organism-based. The method, boiled down:
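Male BALB/c mice (30 days old, 25-30 g) infected i.p. with 10^3 blood trypomastigotes; oral dosing began 10 days post-infection, 30 mg/kg/day as aqueous PBS solution for 10 days; groups of eight, PBS control group of 10. Mortality recorded daily, parasitemia weekly; anti-T. cruzi antibodies measured serologically (absorbance) at 30 and 60 days post-infection, groups compared by Wilcoxon test.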

For `CCCCCCNC(=O)N/N=C/c1ccc2c(c1)=[N+]([O-])C(C)(C)[N+]=2[O-]`, the inhibition of growth at 25 µM in test [1] stood at 69%.

Turning to `CC1(C)[N+]([O-])=c2ccc(/C=C/c3ccccc3)cc2=[N+]1[O-]`, the results for the IC50 in test [2], in test [4] and in [5] were 5 µM, 6 µM and 3.4 µM, respectively. In test [1], the inhibition of growth at 25 µM was 100%. The Activity entry in test [3] is “Toxic”; in [6] it was less than 50%.

As for `O=C(Cn1ccnc1[N+](=O)[O-])NCc1ccccc1` [BENZNIDAZOLE], the inhibition of growth at 25 µM in test [1] amounted to 92%. Also, the IC50 was 3.4 µM in test [4] and 8.5 µM in test [5].

In the case of `CCOC(=O)COn1c(C)[n+]([O-])c2ccccc21`, in [1], the inhibition of growth at 25 µM was 1%. Moreover, the inhibition of growth at 100 µM in test [7] came out at 12%.

Consider `Cc1n(O)c2ccc(/C=C/c3ccccc3)cc2[n+]1[O-]`, for which, in test [1], the inhibition of growth at 25 µM was 19%. Also, the inhibition of growth at 100 µM in [7] came out at 15%.

Regarding `Cc1ccc2c(c1)=[N+]([O-])C(C)(C)[N+]=2[O-]`, the Activity in test [8] was 70%; in [9], 0%; in test [10], 70%; in test [11], 70%; in [3], “Toxic”; in test [6], less than 50%. Also, the IC50 in test [2] was determined as 13 µM; in test [4], 13.5 µM; in test [5], 5.1 µM. In test [1], the inhibition of growth at 25 µM turned out to be 85%.

For the compound `Cc1n(O)c2ccccc2[n+]1[O-]`, the result in [8] and in test [11] was inactive. Moreover, the Activity in test [9] amounted to 0%; in test [10] it was 70%. In addition, the inhibition of growth at 25 µM in test [1] stood at 0%. Also, the inhibition of growth at 100 µM in test [7] was found to be 0%.

On to `Cc1ccc2c(c1)[n+]([O-])c(C)n2O`, for which the outcome in test [8], in test [10] and in test [11] was inactive. In [9], this compound returned an Activity of 0%. Also, the inhibition of growth at 25 µM in test [1] was 0%. Also, the inhibition of growth at 100 µM in [7] was 0%.

For `CCOC(=O)COn1c(C)[n+]([O-])c2cc(C)ccc21`, the inhibition of growth at 25 µM in [1] was determined as 25%. Besides, the inhibition of growth at 100 µM in test [7] worked out at 15%.

For the compound `N=C(N)c1ccc(OCCCCCOc2ccc(C(=N)N)cc2)cc1` [PENTAMIDINE], the Activity in test [8], in test [10] and in [11] was 100% in each case.

Take `CCOC(=O)COn1c(C)[n+]([O-])c2cc(/C=C/c3ccccc3)ccc21`: in [1], the inhibition of growth at 25 µM is 8%. Moreover, the inhibition of growth at 100 µM in test [7] is 11%.

Consider `COc1ccc2c(c1)[n+]([O-])c(C)n2O`, for which the outcome in test [8], in test [10] and in test [11] was inactive. The compound further returned an Activity in [9] of 23%. Further, in test [1], the inhibition of growth at 25 µM came out at 0%. Also, the inhibition of growth at 100 µM in [7] stood at 24%.

`CC1(C)[N+]([O-])=c2ccc(Br)cc2=[N+]1[O-]`: the IC50 in [2] was found to be 13.8 µM; in test [4], 12 µM; in test [5] it was 8.3 µM. Moreover, the inhibition of growth at 25 µM in [1] is 77%. The Activity entry is “Toxic” in test [3] and less than 50% in test [6].

Regarding `CCOC(=O)c1ccc2[nH]c(C(=O)OCC)[n+]([O-])c2c1`, the result in test [8], in test [10] and in test [11] was inactive. In [9], the Activity was 50%.

As for `O=[N+]([O-])c1ccc2c(c1)[n+]([O-])c1n2CCC1`, the inhibition of growth at 25 µM in test [1] was 0%.

With `CC1(C)[N+]([O-])=c2ccc(/C=N/O)cc2=[N+]1[O-]`, the Activity is 100% in test [8]; 21% in [9]; “Not toxic” in test [12]; 100% in [10]; 100% in [11]; “Not toxic” in [3]. Moreover, the Activity entry in [6] was “Not toxic”. For the same compound, the IC50 in test [2] was found to be 11.8 µM; in test [4] it was 14.5 µM; in test [5], 12.5 µM. The inhibition of growth at 25 µM in test [1] came out at 72%. Further, the outcome in test [13] was Active.

For `Cc1n(O)c2ccc(Br)cc2[n+]1[O-]`, in test [1], the inhibition of growth at 25 µM was 0%. Also, the inhibition of growth at 100 µM in test [7] was 18%.

For `O=[N+]([O-])c1ccc2c(c1)[n+]([O-])c1n2CCOC1`, the inhibition of growth at 25 µM in test [1] came to 0%.

Take `CC1(C)[N+]([O-])=c2ccc(C3OCCO3)cc2=[N+]1[O-]`: the Activity is 100% in [8]; 28% in test [9]; 100% in test [10]; 100% in [11]; 50% in test [3]. The results for the IC50 in [2], in [4] and in [5] were 14 µM, 20 µM and 22.7 µM, respectively. Moreover, the inhibition of growth at 25 µM in test [1] is 59%. The result in [13] was Active.

Consider `O=[N+]([O-])c1ccc2c(c1)[n+]([O-])c1n2CCSC1`, for which, in [1], the inhibition of growth at 25 µM was 0%.

As for `CCOC(=O)c1[nH]c2ccc([N+](=O)[O-])cc2[n+]1[O-]`, the outcome in test [8], in test [10] and in test [11] was inactive. Besides, the Activity in [9] is 0%.

Take `CN(C)c1ccc(C(=C2C=CC(=[N+](C)C)C=C2)c2ccc(N(C)C)cc2)cc1.[Cl-]` [GENTIAN VIOLET]: the Activity in test [9] was determined as 100%.

For `CC1(C)[N+]([O-])=c2ccccc2=[N+]1[O-]`, the Activity in test [8] is 100%; in [9] it was 10%; in test [10] it was 100%; in test [11], 100%; in test [3] it was “Toxic”; in test [6], less than 50%. The IC50 in test [2] stood at 14 µM; in test [4], 9 µM; in test [5], 4.3 µM. For the same compound, the inhibition of growth at 25 µM in [1] amounted to 87%.

Regarding `CCCCCOn1c(C)[n+]([O-])c2ccccc21`, in [1], the inhibition of growth at 25 µM turned out to be 0%. In [7], the inhibition of growth at 100 µM turned out to be 57%.

On to `CC1CS(=O)(=O)CCN1/N=C/c1ccc([N+](=O)[O-])o1` (stereo not drawn) [NIFURTIMOX], for which the inhibition of growth at 25 µM in test [1] was found to be 93%.

Consider `Cc1n(O)c2ccc(Cl)cc2[n+]1[O-]`, for which the inhibition of growth at 25 µM in test [1] was 0%. The inhibition of growth at 100 µM in test [7] worked out at 8%.

For `O=[N+]([O-])c1ccc2c(c1)[n+]([O-])c1n2CCCC1`, the inhibition of growth at 25 µM in test [1] worked out at 0%.

The compound `CCCCOC(=O)c1[nH]c2ccc([N+](=O)[O-])cc2[n+]1[O-]` registered an Activity in [9] of 0%.

Take `COc1ccc2c(c1)=[N+]([O-])C(C)(C)[N+]=2[O-]`: in test [8], the outcome was inactive. Moreover, the Activity was 34% in [9]; 70% in test [10]; 70% in [11]; “Toxic” in test [3]; less than 50% in test [6]. Moreover, the results for the IC50 in [2], in [4] and in [5] were 17 µM, 25 µM and 28.5 µM, respectively. Also, the inhibition of growth at 25 µM in test [1] worked out at 52%.

The record behind these values is ChEMBL document CHEMBL1147825, “2H-benzimidazole 1,3-dioxide derivatives: a new family of water-soluble anti-trypanosomatid agents” (J Med Chem, 2006).
